Nine molecules from ChEMBL document CHEMBL4364274, “Synthesis and biological activity of glycyrrhetinic acid derivatives as antitumor agents” (Eur J Med Chem, 2019) can be followed below.

Experiment [1] relates to A549. The experiment is described as follows: Antiproliferative activity against human A549 cells incubated for 72 hrs by MTT assay. The class given is functional, cell-based. Particulars: A549, 72 h. The gist of the method: (§1)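 Cells in exponential growth were plated at 3×10^3 cells/well and grown 24 h at 37 °C in 5% CO2. They were then exposed to a range of drug concentrations for 72 h. MTT (5 mg/mL solution) was added for 4 h, the medium was discarded, and formazan was dissolved in DMSO before reading A490. Drug-free wells served as blanks. % inhibition was calculated as 1 − (sample−blank)/(control−blank), and IC50 was taken as the concentration giving 50% inhibition.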

Experiment [2] deals with MCF7. The experiment is described as follows: Antiproliferative activity against human MCF7 cells incubated for 72 hrs by MTT assay. The class given is functional, cell-based. Particulars: MCF7, 72 h. An outline of the steps: as §1
Experiment [3] relates to HepG2. The experiment is described as follows: Antiproliferative activity against human HepG2 cells incubated for 72 hrs by MTT assay. The class given is functional, cell-based. The following applies: HepG2, 72 h. An outline of the steps: as §1
Experiment [4] concerns HeLa. The experiment in a line: Antiproliferative activity against human HeLa cells incubated for 72 hrs by MTT assay. The experiment is classed as functional, cell-based. An outline of the steps:
as §1

Experiment [5] concerns MDCK. The experiment in a line: Cytotoxicity against MDCK cells incubated for 72 hrs by MTT assay. The experiment is classed as cell-based. Particulars: Canis lupus familiaris. The gist of the method: as §1
The test system of experiment [6] is HepG2. The experiment is described as follows: Ratio of IC50 for GA to IC50 for test compound for human HepG2 cells. The class given is functional.
Experiment [7] concerns A549. The experiment in a line: Induction of morphological changes in human A549 cells assessed as appearance of apoptotic body formation at 1 to 5 uM incubated for 72 hrs by DAPI staining by inverted phase-contrast microscopic method. The experiment is classed as functional, cell-based. The gist of the method:
(§2)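 Exponentially growing A549 cells were plated at 2.4×10^4 cells/well, grown 24 h at 37 °C in 5% CO2, then exposed to 1, 3 or 5 μM for 72 h beside untreated controls. Cells were washed twice in PBS, fixed in 4% paraformaldehyde for 10 min, and stained with DAPI (10 µg/mL) for 1 min in the dark. Nuclei were examined by inverted microscope at 200×.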

Experiment [8] relates to A549. The experiment is described as follows: Induction of morphological changes in human A549 cells assessed as condensation of chromatin at 1 to 5 uM incubated for 72 hrs by DAPI staining by inverted phase-contrast microscopic method. The class given is functional, cell-based. The gist of the method: as §2
Experiment [9] has as its system A549. The experiment is described as follows: Induction of morphological changes in human A549 cells assessed as formation of nuclear fragmentation at 1 to 5 uM incubated for 72 hrs by DAPI staining by inverted phase-contrast microscopic method. The experiment is classed as functional, cell-based. An outline of the steps:
as §2

Experiment [10] has as its system A549. The experiment in a line: Induction of apoptosis in human A549 cells assessed as live cell at 1 uM incubated for 72 hrs by annexin V-FITC and PI staining based flow cytometric analysis (reference value: 90%). The class given is functional.
Experiment [11] concerns A549. The experiment in a line: Induction of apoptosis in human A549 cells assessed as early apoptotic cells at 1 uM incubated for 72 hrs by annexin V-FITC and PI staining based flow cytometric analysis (reference value: 3.0%). The class given is functional.
The test system of experiment [12] is A549. The experiment in a line: Induction of apoptosis in human A549 cells assessed as late apoptotic cells at 1 uM incubated for 72 hrs by annexin V-FITC and PI staining based flow cytometric analysis (reference value: 6.5%). The experiment is classed as functional.
Experiment [13] has as its system A549. The experiment in a line: Induction of apoptosis in human A549 cells assessed as necrotic cells at 1 uM incubated for 72 hrs by annexin V-FITC and PI staining based flow cytometric analysis (reference value: 0.5%). The experiment is classed as functional.
Experiment [14] relates to A549. The experiment in a line: Induction of apoptosis in human A549 cells assessed as live cell at 3 uM incubated for 72 hrs by annexin V-FITC and PI staining based flow cytometric analysis (reference value: 90%). The class given is functional.
Experiment [15] has as its system A549. The experiment in a line: Induction of apoptosis in human A549 cells assessed as early apoptotic cells at 3 uM incubated for 72 hrs by annexin V-FITC and PI staining based flow cytometric analysis (reference value: 3.0%). The class given is functional.
For experiment [16], the system named is A549. The experiment is described as follows: Induction of apoptosis in human A549 cells assessed as late apoptotic cells at 3 uM incubated for 72 hrs by annexin V-FITC and PI staining based flow cytometric analysis (reference value: 6.5%). The experiment is classed as functional.
In experiment [17] the test system is A549. The experiment in a line: Induction of apoptosis in human A549 cells assessed as necrotic cells at 3 uM incubated for 72 hrs by annexin V-FITC and PI staining based flow cytometric analysis (reference value: 0.5%). The experiment is classed as functional.
Experiment [18] deals with A549. The experiment in a line: Induction of apoptosis in human A549 cells assessed as live cell at 5 uM incubated for 72 hrs by annexin V-FITC and PI staining based flow cytometric analysis (reference value: 90%). The class given is functional.
Experiment [19] concerns A549. The experiment in a line: Induction of apoptosis in human A549 cells assessed as early apoptotic cells at 5 uM incubated for 72 hrs by annexin V-FITC and PI staining based flow cytometric analysis (reference value: 3.0%). The class given is functional.
In experiment [20] the test system is A549. The experiment in a line: Induction of apoptosis in human A549 cells assessed as late apoptotic cells at 5 uM incubated for 72 hrs by annexin V-FITC and PI staining based flow cytometric analysis (reference value: 6.5%). The class given is functional.
Experiment [21] has as its system A549. The experiment is described as follows: Induction of apoptosis in human A549 cells assessed as necrotic cells at 5 uM incubated for 72 hrs by annexin V-FITC and PI staining based flow cytometric analysis (reference value: 0.5%). The experiment is classed as functional.
The test system of experiment [22] is A549. The experiment is described as follows: Induction of cell cycle arrest in human A549 cells assessed as accumulation at G1 phase at 1 uM incubated for 72 hrs by PI staining based flow cytometric analysis (reference value: 49.94%). The class given is functional.
Experiment [23] concerns A549. The experiment in a line: Induction of cell cycle arrest in human A549 cells assessed as accumulation at S phase at 1 uM incubated for 72 hrs by PI staining based flow cytometric analysis (reference value: 31.41%). The class given is functional.
Experiment [24] has as its system A549. The experiment is described as follows: Induction of cell cycle arrest in human A549 cells assessed as accumulation at G2 phase at 1 uM incubated for 72 hrs by PI staining based flow cytometric analysis (reference value: 18.65%). The experiment is classed as functional.
Experiment [25] has as its system A549. The experiment in a line: Induction of cell cycle arrest in human A549 cells assessed as accumulation at G1 phase at 3 uM incubated for 72 hrs by PI staining based flow cytometric analysis (reference value: 49.94%). The class given is functional.
The test system of experiment [26] is A549. The experiment is described as follows: Induction of cell cycle arrest in human A549 cells assessed as accumulation at S phase at 3 uM incubated for 72 hrs by PI staining based flow cytometric analysis (reference value: 31.41%). The class given is functional.
Experiment [27] concerns A549. The experiment is described as follows: Induction of cell cycle arrest in human A549 cells assessed as accumulation at G2 phase at 3 uM incubated for 72 hrs by PI staining based flow cytometric analysis (reference value: 18.65%). The experiment is classed as functional.
Experiment [28] concerns A549. The experiment is described as follows: Induction of cell cycle arrest in human A549 cells assessed as accumulation at G1 phase at 5 uM incubated for 72 hrs by PI staining based flow cytometric analysis (reference value: 49.94%). The class given is functional.
Experiment [29] concerns A549. The experiment is described as follows: Induction of cell cycle arrest in human A549 cells assessed as accumulation at S phase at 5 uM incubated for 72 hrs by PI staining based flow cytometric analysis (reference value: 31.41%). The class given is functional.
The test system of experiment [30] is A549. The experiment in a line: Induction of cell cycle arrest in human A549 cells assessed as accumulation at G2 phase at 5 uM incubated for 72 hrs by PI staining based flow cytometric analysis (reference value: 18.65%). The class given is functional.
For experiment [31], the system named is A549. The experiment in a line: Ratio of IC50 for GA to IC50 for test compound for human A549 cells. The class given is functional.

The source made the active and inactive calls. The rule behind the calls is not given here.

Consider `C[C@H](NC(=O)OC(C)(C)C)C(=O)O[C@H]1CC[C@]2(C)[C@H]3C(=O)C=C4[C@@H]5C[C@@](C)(C(=O)OCc6ccccc6)CC[C@]5(C)CC[C@@]4(C)[C@]3(C)CC[C@H]2C1(C)C`, for which the IC50 in experiment [1], in experiment [2], in [3], in experiment [4] and in experiment [5] was above 40 µM throughout.
On to `CC1(C)[C@@H](NC(=O)[C@@H]2CCCN2)CC[C@]2(C)[C@H]3C(=O)C=C4[C@@H]5C[C@@](C)(C(=O)OCc6ccccc6)CC[C@]5(C)CC[C@@]4(C)[C@]3(C)CC[C@@H]12`, for which the IC50 in [1] turned out to be 3.26 µM; in experiment [2], 7.62 µM; in [3], 2.14 µM; in experiment [4], 2.21 µM; in experiment [5], 2.53 µM. Besides, the “Ratio IC50” value in experiment [6] was determined as 16.
Regarding `CC(C)C[C@H](NC(=O)OC(C)(C)C)C(=O)N[C@H]1CC[C@]2(C)[C@H]3C(=O)C=C4[C@@H]5C[C@@](C)(C(=O)OCc6ccccc6)CC[C@]5(C)CC[C@@]4(C)[C@]3(C)CC[C@H]2C1(C)C`, the IC50 in [1], in experiment [2], in [3], in experiment [4] and in experiment [5] was above 40 µM in each case.
`CC(C)C[C@H](N)C(=O)N[C@H]1CC[C@]2(C)[C@H]3C(=O)C=C4[C@@H]5C[C@@](C)(C(=O)OCc6ccccc6)CC[C@]5(C)CC[C@@]4(C)[C@]3(C)CC[C@H]2C1(C)C`: the IC50 in experiment [1] was 3.28 µM; in experiment [2], 6.1 µM; in experiment [3], 6.21 µM; in experiment [4], 2.3 µM; in [5] it was 4.65 µM.
As to `CC(C)(C)OC(=O)N1CCC[C@H]1C(=O)O[C@H]1CC[C@]2(C)[C@H]3C(=O)C=C4[C@@H]5C[C@@](C)(C(=O)OCc6ccccc6)CC[C@]5(C)CC[C@@]4(C)[C@]3(C)CC[C@H]2C1(C)C`, the IC50 in [1], in [2], in experiment [3], in experiment [4] and in experiment [5] was above 40 µM throughout.
Take `CC[C@H](C)[C@H](N)C(=O)N[C@H]1CC[C@]2(C)[C@H]3C(=O)C=C4[C@@H]5C[C@@](C)(C(=O)OCc6ccccc6)CC[C@]5(C)CC[C@@]4(C)[C@]3(C)CC[C@H]2C1(C)C`: the IC50 in [1] amounted to 3.43 µM; in [2] it was 4.69 µM; in experiment [3], 5.15 µM; in experiment [4], 2.94 µM; in [5], 4.13 µM.
On the same counts, the results for `CSCC[C@H](N)C(=O)O[C@H]1CC[C@]2(C)[C@H]3C(=O)C=C4[C@@H]5C[C@@](C)(C(=O)OCc6ccccc6)CC[C@]5(C)CC[C@@]4(C)[C@]3(C)CC[C@H]2C1(C)C` are 7.53 µM, 8.07 µM, 9.96 µM, 10.6 µM and 39.2 µM.
For `C[C@H](N)C(=O)N[C@H]1CC[C@]2(C)[C@H]3C(=O)C=C4[C@@H]5C[C@@](C)(C(=O)OCc6ccccc6)CC[C@]5(C)CC[C@@]4(C)[C@]3(C)CC[C@H]2C1(C)C`, the IC50 was determined as 2.11 µM in experiment [1]; 2.14 µM in experiment [2]; 2.44 µM in [3]; 2.39 µM in experiment [4]; 4.65 µM in experiment [5]. Besides, the outcome in experiment [7], in experiment [8] and in [9] was Active. Further, the Activity in experiment [10] is 85%; in [11], 5.9%; in experiment [12] it was 8.6%; in [13] it was 0.4%; in [14], 65.7%; in experiment [15], 26.5%. The Activity worked out at 7.5% in [16]; 0.3% in experiment [17]; 54% in experiment [18]; 44.8% in experiment [19]; 1.1% in [20]; 0% in experiment [21]. For the same molecule, the Activity in [22] was 53.09%; in experiment [23], 31.05%; in [24] it was 15.86%; in experiment [25], 56.45%; in experiment [26], 33.59%; in experiment [27], 9.96%. In addition, the Activity in [28] turned out to be 46.79%; in experiment [29] it was 53.21%; in experiment [30], 0%. For the same molecule, the “Ratio IC50” value in [31] is 18.
Consider `CC(C)(C)OC(=O)NCC(=O)N[C@H]1CC[C@]2(C)[C@H]3C(=O)C=C4[C@@H]5C[C@@](C)(C(=O)OCc6ccccc6)CC[C@]5(C)CC[C@@]4(C)[C@]3(C)CC[C@H]2C1(C)C`, for which the IC50 in experiment [1], in experiment [2], in [3], in [4] and in experiment [5] was above 40 µM in each case.
